{"source": "paper PMC3685407", "about": "(Neuropharmacology, 2013)", "key": {"muscle nAChRs": {"target": "muscle nAChRs (Homo sapiens, UniProt P02708+P07510+Q07001)", "sequence (P07510 23-517)": "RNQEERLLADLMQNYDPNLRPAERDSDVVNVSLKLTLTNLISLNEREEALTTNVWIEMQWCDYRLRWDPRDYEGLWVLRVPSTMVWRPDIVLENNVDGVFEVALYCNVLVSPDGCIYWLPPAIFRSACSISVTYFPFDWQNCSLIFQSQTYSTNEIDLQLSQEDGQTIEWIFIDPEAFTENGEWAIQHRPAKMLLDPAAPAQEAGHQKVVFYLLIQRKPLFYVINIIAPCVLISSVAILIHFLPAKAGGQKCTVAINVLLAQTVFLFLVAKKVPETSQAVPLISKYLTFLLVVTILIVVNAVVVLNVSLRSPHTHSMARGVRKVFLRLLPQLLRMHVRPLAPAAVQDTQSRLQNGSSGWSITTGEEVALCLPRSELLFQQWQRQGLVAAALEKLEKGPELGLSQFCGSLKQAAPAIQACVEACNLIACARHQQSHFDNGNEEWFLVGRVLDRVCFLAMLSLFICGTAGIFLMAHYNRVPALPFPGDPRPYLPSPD", "sequence (Q07001 22-517)": "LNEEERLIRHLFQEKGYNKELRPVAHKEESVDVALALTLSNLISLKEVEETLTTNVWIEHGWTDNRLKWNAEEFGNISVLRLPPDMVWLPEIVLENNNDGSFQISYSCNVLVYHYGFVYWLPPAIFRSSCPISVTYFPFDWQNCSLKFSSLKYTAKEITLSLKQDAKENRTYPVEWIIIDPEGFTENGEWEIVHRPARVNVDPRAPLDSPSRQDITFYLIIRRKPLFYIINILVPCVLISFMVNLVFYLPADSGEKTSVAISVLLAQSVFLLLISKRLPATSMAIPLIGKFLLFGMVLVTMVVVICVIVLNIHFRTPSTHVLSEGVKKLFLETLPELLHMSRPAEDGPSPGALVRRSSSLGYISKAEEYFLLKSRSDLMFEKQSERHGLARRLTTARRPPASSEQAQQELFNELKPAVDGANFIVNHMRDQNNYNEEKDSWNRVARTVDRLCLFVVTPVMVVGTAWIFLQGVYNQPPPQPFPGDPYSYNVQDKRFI", "sequence (P11230 24-501, further chain)": "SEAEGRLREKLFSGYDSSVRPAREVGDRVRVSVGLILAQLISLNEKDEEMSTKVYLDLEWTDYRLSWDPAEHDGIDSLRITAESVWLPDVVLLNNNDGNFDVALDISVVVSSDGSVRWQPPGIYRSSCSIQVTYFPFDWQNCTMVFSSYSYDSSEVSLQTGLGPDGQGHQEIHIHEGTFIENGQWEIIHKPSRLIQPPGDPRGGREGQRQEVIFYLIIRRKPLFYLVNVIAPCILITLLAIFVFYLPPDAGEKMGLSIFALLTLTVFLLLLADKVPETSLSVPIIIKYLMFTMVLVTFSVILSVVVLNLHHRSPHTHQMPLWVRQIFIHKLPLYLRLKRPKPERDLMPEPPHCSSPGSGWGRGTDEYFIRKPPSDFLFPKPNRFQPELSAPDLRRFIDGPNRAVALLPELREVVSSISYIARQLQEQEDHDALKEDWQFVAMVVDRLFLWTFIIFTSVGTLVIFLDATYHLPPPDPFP", "sequence (P02708 21-457)": "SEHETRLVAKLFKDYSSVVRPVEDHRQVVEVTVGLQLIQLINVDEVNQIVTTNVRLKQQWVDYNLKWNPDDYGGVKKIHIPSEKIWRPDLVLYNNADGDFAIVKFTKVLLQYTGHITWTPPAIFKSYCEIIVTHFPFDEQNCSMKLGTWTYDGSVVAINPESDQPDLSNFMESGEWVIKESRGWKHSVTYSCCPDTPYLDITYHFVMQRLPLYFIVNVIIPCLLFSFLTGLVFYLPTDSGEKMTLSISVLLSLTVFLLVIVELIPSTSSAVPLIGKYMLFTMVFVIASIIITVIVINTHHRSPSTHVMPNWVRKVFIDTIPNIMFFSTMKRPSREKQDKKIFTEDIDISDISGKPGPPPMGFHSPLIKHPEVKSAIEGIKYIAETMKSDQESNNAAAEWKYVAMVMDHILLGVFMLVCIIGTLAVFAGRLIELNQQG", "assay": "biochemical", "type": "binding"}, "[1]": {"system": "L-dopa-induced AIMs in 6-OHDA lesioned rats", "conditions": "cited from earlier work"}, "[2]": {"system": "L-dopa-induced AIMs in parkinsonian rats", "conditions": "cited from earlier work"}, "[3]": {"system": "L-dopa-induced dyskinesias in Parkinson’s disease patients", "conditions": "small clinical trial, ref http://www.neuraltus.com/pages/news.html; cited from earlier work"}, "human α7 nAChRs": {"target": "human α7 nAChRs (Homo sapiens, UniProt P36544)", "sequence (P36544 23-502)": "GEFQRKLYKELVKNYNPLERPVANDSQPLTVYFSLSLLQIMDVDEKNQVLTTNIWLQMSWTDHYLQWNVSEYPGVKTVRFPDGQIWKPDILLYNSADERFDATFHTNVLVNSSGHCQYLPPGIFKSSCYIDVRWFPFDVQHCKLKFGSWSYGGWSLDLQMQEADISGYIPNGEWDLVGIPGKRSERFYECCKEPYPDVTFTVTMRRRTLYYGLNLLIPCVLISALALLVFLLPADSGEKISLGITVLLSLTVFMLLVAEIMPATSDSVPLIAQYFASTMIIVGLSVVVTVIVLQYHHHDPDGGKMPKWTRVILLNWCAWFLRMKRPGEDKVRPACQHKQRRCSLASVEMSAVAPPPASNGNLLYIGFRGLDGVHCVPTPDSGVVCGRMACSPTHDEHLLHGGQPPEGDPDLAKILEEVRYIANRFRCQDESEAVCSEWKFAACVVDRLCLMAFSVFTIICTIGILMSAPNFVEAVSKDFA", "assay": "biochemical", "type": "binding"}, "[4]": {"system": "L-dopa-induced AIMs in 6-OHDA lesioned rats", "assay": "L-dopa-induced AIMs in rats with severe unilateral 6-OHDA lesion", "type": "in vivo, rat", "conditions": "for AIM subtypes significantly affected by nAChR compounds: axial, oral, forelimb AIMs; for AIM subtypes significantly affected by nAChR compounds / Decrease in total AIM scores: severe dopaminergic lesion; for Decrease in total AIM scores: maximal decrease over the treatment periods, L-dopa 6 or 8 mg/kg plus benserazide 15 mg/kg sc; for Reduction in L-dopa-induced AIMs: range over the series, rats with severe nigrostriatal damage; for Total AIMs score: summary table, L-dopa 6 or 8 mg/kg plus benserazide, group not stated"}, "[5]": {"system": "forelimb use asymmetry in 6-OHDA lesioned rats", "assay": "Limb use asymmetry test", "type": "in vivo, rat", "conditions": "for % Contralateral limb use, nAChR compound: 5 min period, mean ± S.E.M of 5–9 rats", "in_short": "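Unilateral intracranial 6-OHDA lesions in rats (230–250 g). Forelimb use was rated over 5 min, once before and once 60 min after sc L-dopa plus benserazide (8.0 or 6.0 mg/kg plus 15 mg/kg, depending on study). The read-out was % contralateral limb use. Test compound was given by minipump or sc injection. In one study, testing was 4 wk after L-dopa treatment began.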"}, "human α3β4 nAChRs": {"target": "human α3β4 nAChRs (Homo sapiens, UniProt P30926+P32297)", "sequence (P32297 32-505)": "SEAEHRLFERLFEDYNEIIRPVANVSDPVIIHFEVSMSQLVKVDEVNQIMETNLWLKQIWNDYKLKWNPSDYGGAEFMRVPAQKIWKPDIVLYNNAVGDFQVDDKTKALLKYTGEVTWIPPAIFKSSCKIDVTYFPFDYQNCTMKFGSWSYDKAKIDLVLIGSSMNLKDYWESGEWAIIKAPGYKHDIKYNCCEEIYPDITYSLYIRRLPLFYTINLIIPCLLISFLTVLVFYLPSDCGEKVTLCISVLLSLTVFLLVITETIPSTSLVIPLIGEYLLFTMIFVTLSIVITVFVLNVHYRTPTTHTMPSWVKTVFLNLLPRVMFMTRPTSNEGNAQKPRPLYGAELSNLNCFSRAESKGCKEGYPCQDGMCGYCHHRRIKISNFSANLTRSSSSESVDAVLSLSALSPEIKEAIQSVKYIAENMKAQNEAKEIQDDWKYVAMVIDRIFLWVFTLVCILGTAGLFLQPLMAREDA", "sequence (P30926 22-498)": "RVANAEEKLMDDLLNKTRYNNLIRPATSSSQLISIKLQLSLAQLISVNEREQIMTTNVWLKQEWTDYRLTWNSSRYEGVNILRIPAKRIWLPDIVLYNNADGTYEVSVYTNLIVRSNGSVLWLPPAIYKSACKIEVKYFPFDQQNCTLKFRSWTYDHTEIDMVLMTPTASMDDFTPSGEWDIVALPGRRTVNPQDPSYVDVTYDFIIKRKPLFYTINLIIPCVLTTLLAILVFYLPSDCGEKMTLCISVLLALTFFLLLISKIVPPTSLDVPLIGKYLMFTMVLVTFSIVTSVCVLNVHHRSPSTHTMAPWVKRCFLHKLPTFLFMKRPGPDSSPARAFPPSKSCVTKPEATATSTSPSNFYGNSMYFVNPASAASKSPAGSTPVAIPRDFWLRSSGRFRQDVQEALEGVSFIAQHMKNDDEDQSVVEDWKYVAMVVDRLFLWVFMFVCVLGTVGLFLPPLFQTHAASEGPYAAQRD", "assay": "Competition membrane binding"}, "[6]": {"system": "^3H-dopamine release from rat striatal synaptosomes", "conditions": "read-out: EC50 for 3H-dopamine release; rat striatum; ref Zwart et al., 2008; cited from earlier work"}, "[7]": {"conditions": "rats with severe dopaminergic lesions, ref Bordia et al., 2010"}}, "note": "Where two headings read alike, the source gives them in different places."}
{"smiles": "CN1CCC[C@H]1c1cccnc1", "note": "[Nicotine]", "values": [{"measurement": "Ki", "setting": "muscle nAChRs", "result": 3500, "unit": "nM"}, {"measurement": "AIM subtypes significantly affected by nAChR compounds", "setting": "[1]; [7]", "result": "Oral = forelimb"}, {"measurement": "Decrease in total AIM scores", "setting": "[1]; [7]", "result": 35, "unit": "%"}, {"measurement": "Total AIMs score", "setting": "[1]; [7]", "result": "~75"}, {"measurement": "Persistence of the effect on L-dopa-induced AIMs with treatment", "setting": "[2]; study ended at this time, ref Bordia et al., 2008, Bordia et al., 2010", "result": "at least 4 months"}, {"measurement": "Effect on L-dopa-induced dyskinesias", "setting": "[3]", "result": "reduced several components of L-dopa-induced dyskinesias"}]}
{"smiles": "CN[C@@H](C)C/C=C/c1cncc(OC)c1", "note": "[TC-2696]", "values": [{"measurement": "Ki", "setting": "human α7 nAChRs; read-out: Ki α7 nAChRs, membrane binding, 3H-epibatidine, average ± SEM", "result": 85000, "unit": "nM"}, {"measurement": "Effect on L-dopa-induced AIMs", "setting": "[4]; 1.0 mg/kg/d via minipump, L-dopa 8 mg/kg plus benserazide 15 mg/kg sc", "result": "fewer total L-dopa-induced AIMs"}, {"measurement": "Effect on L-dopa-induced AIMs", "setting": "[4]; […] via minipump, L-dopa 8 mg/kg plus benserazide", "result": "results similar to those at the 1.0 mg/kg/d dose of the compound, except for a significant decline in forelimb AIMs"}, {"measurement": "AIM subtypes significantly affected by nAChR compounds", "setting": "[4]", "result": "Axial > forelimb"}, {"measurement": "Decrease in total AIM scores", "setting": "[4]", "result": 30, "unit": "%"}, {"measurement": "Reduction in L-dopa-induced AIMs", "setting": "[4]", "result": "23–32%"}, {"measurement": "Total AIMs score", "setting": "[4]", "result": "~75"}, {"measurement": "% Contralateral limb use, nAChR compound", "setting": "[5]; OFF L-dopa (before L-dopa)", "result": "3.27 ± 1.5", "unit": "%"}, {"measurement": "% Contralateral limb use, nAChR compound", "setting": "[5]; ON L-dopa (60 min after L-dopa)", "result": "35.6 ± 13.1", "unit": "%"}, {"measurement": "Effect on parkinsonism (forepaw asymmetry test)", "setting": "[5]; result in words", "result": "no significant effect"}]}
{"smiles": "OCCCCC#Cc1cncc(OC[C@@H]2CCN2)c1", "note": "[Sazetidine, 6-(5-(((S)-azetidin-2-yl)methoxy)pyridine-3-yl)hex-5-yn-1-ol]", "values": [{"measurement": "Ki", "setting": "human α7 nAChRs", "result": 3300, "unit": "nM"}, {"measurement": "Ki", "setting": "human α3β4 nAChRs", "result": "30 ± 2", "unit": "nM"}, {"measurement": "Ki", "setting": "muscle nAChRs", "result": "180 ± 84", "unit": "nM"}, {"measurement": "Effect on L-dopa-induced AIMs", "setting": "[4]; 0.5 mg/kg sc twice daily, L-dopa 8 mg/kg plus benserazide", "result": "no effect"}, {"measurement": "Effect on L-dopa-induced AIMs", "setting": "[4]; 1.0 mg/kg sc twice daily, L-dopa 8 mg/kg plus benserazide, P < 0.05", "result": "decline in total, oral and forelimb AIMs"}, {"measurement": "Effect on L-dopa-induced AIMs", "setting": "[4]; 2.0 mg/kg sc twice daily, compared with 1.0 mg/kg dose, data not shown", "result": "Results were similar"}, {"measurement": "AIM subtypes significantly affected by nAChR compounds", "setting": "[4]", "result": "Oral = forelimb"}, {"measurement": "Decrease in total AIM scores", "setting": "[4]", "result": 23, "unit": "%"}, {"measurement": "Reduction in L-dopa-induced AIMs", "setting": "[4]", "result": "23–32%"}, {"measurement": "Total AIMs score", "setting": "[4]", "result": "~75"}, {"measurement": "EC50", "setting": "[6]", "result": 1, "unit": "nM"}]}
{"smiles": "CNC1(C)C2CCC(C2)C1(C)C", "note": "(stereo not shown) [mecamylamine]", "values": [{"measurement": "Effect on L-dopa-induced AIMs", "setting": "[2]; parkinsonian rats, ref Bordia et al., 2010", "result": "attenuated AIMs"}]}
{"smiles": "c1cnc2cc3c(cc2n1)[C@@H]1CNC[C@H]3C1", "note": "[Varenicline]", "values": [{"measurement": "Decrease in total AIM scores", "setting": "[1]; severely lesioned rats, non-significant, ref Huang et al., 2011b", "result": 10, "unit": "%"}, {"measurement": "Total AIMs score", "setting": "[1]; severely lesioned rats, ref Huang et al., 2011b", "result": "~60"}]}
{"smiles": "c1cncc(OC[C@@H]2CCN2)c1", "note": "[A85380]", "values": [{"measurement": "Effect on L-dopa-induced AIMs", "setting": "[2]; 6-OHDA lesioned rats, ref Huang et al., 2011b", "result": "reduced L-dopa-induced AIMs"}]}
